Measured values published in ChEMBL document CHEMBL5705900, “PF-06463922 is a potent and selective next-generation ROS1/ALK inhibitor capable of blocking crizotinib-resistant ROS1 mutations” (Proc Natl Acad Sci U S A, 2015).
Activity calls are given as the source filed them. The rule behind the calls is not given here.

How the values were obtained:
[1] = system: Proto-oncogene tyrosine-protein kinase ROS (Homo sapiens), P08922 [G2032R]; experiment: Inhibition of recombinant human ROS1 G2032R mutant in presence of ATP by microfluidic mobility shift assay; details: dose 0.001-1000 nM
HCC78 [2] = experiment: Antiproliferative activity against human HCC78 cells assessed as reduction in cell viability incubated for 72 hrs by CellTiter-Glo assay; type: functional, cell-based; details: HCC78, 72 h
In short: (§1)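 HCC78 NSCLC cells seeded in growth medium with 10% FBS, cultured overnight at 37 °C, then exposed to serial compound dilutions for 72 h at 37 °C. Relative cell number read by CellTiter-Glo luminescence; IC50 from four-parameter concentration-response curve fit.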

[3] = system: Proto-oncogene tyrosine-protein kinase ROS (Homo sapiens), P08922 [L2026M]; experiment: Inhibition of recombinant human ROS1 L2026M mutant in presence of ATP by microfluidic mobility shift assay; details: dose 0.001-1000 nM
BaF3 [4] = experiment: Antiproliferative activity against mouse BaF3 cells harboring CD74-ROS1 L2026M mutant assessed as reduction in cell viability incubated for 72 hrs by CellTiter-Glo assay; type: functional, cell-based; details: BaF3, 72 h
In short: (§2)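 BaF3 cells engineered by pMSCV retroviral transduction (puromycin or hygromycin selection, 5 d, pooled populations) with CD74-ROS1 fusion variants. Seeded in growth medium with 10% FBS overnight at 37 °C, then serial compound dilutions for 72 h at 37 °C. CellTiter-Glo for relative cell number; IC50 by four-parameter curve fit.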

HCC78 [5] = experiment: Antiproliferative activity against human HCC78 cells harboring SLC34A2-ROS1 fusion protein assessed as reduction in cell viability incubated for 72 hrs by CellTiter-Glo assay; type: functional, cell-based; details: HCC78, 72 h; in short: as §1
[6] = Inhibition of CD74-ROS1 G2032R mutant expressed in mouse BaF3 cells assessed as inhibition of phosphorylated ROS1 incubated for 1 hr by ELISA analysis; type: cell-based; details: BaF3, 1 h
In short: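 BaF3 cells retrovirally engineered to express CD74-ROS1 G2032R, seeded in growth medium with 0.5% serum overnight. Compounds diluted in serum-free medium, added for 1 h, then aspirated. Lysates assayed for phospho-ROS1 (Tyr2274) by sandwich ELISA; IC50 from four-parameter concentration-response curve fit.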

[7] = target: T1, Proto-oncogene tyrosine-protein kinase ROS (Homo sapiens, UniProt P08922); experiment: Inhibition of recombinant human ROS1 in presence of ATP by microfluidic mobility shift assay; details: dose 0.001-1000 nM
[8] = target: T2, H-2 class II histocompatibility antigen gamma chain/Proto-oncogene tyrosine-protein kinase ROS (Mus musculus, UniProt Q78DX7); experiment: Inhibition of CD74-ROS1 expressed in mouse BaF3 cells assessed as inhibition of phosphorylated ROS1 incubated for 1 hr by ELISA analysis; type: cell-based
In short: (§3)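 Cells seeded in growth medium with 0.5% serum and incubated overnight; compounds diluted in serum-free medium, added for 1 h, then medium aspirated. Lysates assayed for phospho-ROS1 (Tyr2274) by sandwich ELISA. IC50 from four-parameter concentration-response curve fit. Engineered lines made by retroviral transduction (pMSCV) with puromycin or hygromycin selection for 5 d.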

BaF3 [9] = experiment: Antiproliferative activity against mouse BaF3 cells harboring CD74-ROS1 G2032R mutant assessed as reduction in cell viability incubated for 72 hrs by CellTiter-Glo assay; type: functional, cell-based; details: BaF3, 72 h; in short: as §2
[10] = target: T2, H-2 class II histocompatibility antigen gamma chain/Proto-oncogene tyrosine-protein kinase ROS; experiment: Inhibition of CD74-ROS1 expressed in mouse NIH3T3 cells assessed as inhibition of phosphorylated ROS1 incubated for 1 hr by ELISA analysis; type: cell-based; in short: as §3
[11] = target: T3, Golgi-associated PDZ and coiled-coil motif-containing protein/Proto-oncogene tyrosine-protein kinase ROS (Mus musculus, UniProt Q78DX7); experiment: Inhibition of FIG-ROS1 long isoform fusion protein expressed in mouse NIH3T3 cells assessed as inhibition of phosphorylated ROS1 incubated for 1 hr by ELISA analysis; type: cell-based; in short: as §3
BaF3 [12] = experiment: cells; details: Mus musculus, BaF3, 72 h
[13] = target: T3, Golgi-associated PDZ and coiled-coil motif-containing protein/Proto-oncogene tyrosine-protein kinase ROS; experiment: Inhibition of FIG-ROS1 short isoform fusion protein expressed in mouse NIH3T3 cells assessed as inhibition of phosphorylated ROS1 incubated for 1 hr by ELISA analysis; type: cell-based; in short: as §3
SLC34A2-ROS1 = SLC34A2-ROS1 (Homo sapiens, UniProt P08922); experiment: Inhibition of SLC34A2-ROS1 fusion protein expressed in human HCC78 cells assessed as inhibition of phosphorylated ROS1 incubated for 1 hr by ELISA analysis; type: cell-based
[14] = Inhibition of CD74-ROS1 L2026M mutant expressed in mouse BaF3 cells assessed as inhibition of phosphorylated ROS1 incubated for 1 hr by ELISA analysis; type: cell-based; details: BaF3, 1 h
[15] = system: Proto-oncogene tyrosine-protein kinase ROS (Homo sapiens), P08922 [G2032R]; experiment: Binding affinity to recombinant human ROS1 G2032R mutant assessed as inhibition constant in presence of ATP by microfluidic mobility shift assay
[16] = target: T1, Proto-oncogene tyrosine-protein kinase ROS; experiment: Binding affinity to recombinant human ROS1 assessed as inhibition constant in presence of ATP by microfluidic mobility shift assay
[17] = target: Proto-oncogene tyrosine-protein kinase ROS (Homo sapiens, UniProt P08922, L2026M); experiment: Binding affinity to recombinant human ROS1 L2026M mutant assessed as inhibition constant in presence of ATP by microfluidic mobility shift assay

Chain of Proto-oncogene tyrosine-protein kinase ROS (Homo sapiens), P08922 [L2026M] (P08922 whole entry L2026M): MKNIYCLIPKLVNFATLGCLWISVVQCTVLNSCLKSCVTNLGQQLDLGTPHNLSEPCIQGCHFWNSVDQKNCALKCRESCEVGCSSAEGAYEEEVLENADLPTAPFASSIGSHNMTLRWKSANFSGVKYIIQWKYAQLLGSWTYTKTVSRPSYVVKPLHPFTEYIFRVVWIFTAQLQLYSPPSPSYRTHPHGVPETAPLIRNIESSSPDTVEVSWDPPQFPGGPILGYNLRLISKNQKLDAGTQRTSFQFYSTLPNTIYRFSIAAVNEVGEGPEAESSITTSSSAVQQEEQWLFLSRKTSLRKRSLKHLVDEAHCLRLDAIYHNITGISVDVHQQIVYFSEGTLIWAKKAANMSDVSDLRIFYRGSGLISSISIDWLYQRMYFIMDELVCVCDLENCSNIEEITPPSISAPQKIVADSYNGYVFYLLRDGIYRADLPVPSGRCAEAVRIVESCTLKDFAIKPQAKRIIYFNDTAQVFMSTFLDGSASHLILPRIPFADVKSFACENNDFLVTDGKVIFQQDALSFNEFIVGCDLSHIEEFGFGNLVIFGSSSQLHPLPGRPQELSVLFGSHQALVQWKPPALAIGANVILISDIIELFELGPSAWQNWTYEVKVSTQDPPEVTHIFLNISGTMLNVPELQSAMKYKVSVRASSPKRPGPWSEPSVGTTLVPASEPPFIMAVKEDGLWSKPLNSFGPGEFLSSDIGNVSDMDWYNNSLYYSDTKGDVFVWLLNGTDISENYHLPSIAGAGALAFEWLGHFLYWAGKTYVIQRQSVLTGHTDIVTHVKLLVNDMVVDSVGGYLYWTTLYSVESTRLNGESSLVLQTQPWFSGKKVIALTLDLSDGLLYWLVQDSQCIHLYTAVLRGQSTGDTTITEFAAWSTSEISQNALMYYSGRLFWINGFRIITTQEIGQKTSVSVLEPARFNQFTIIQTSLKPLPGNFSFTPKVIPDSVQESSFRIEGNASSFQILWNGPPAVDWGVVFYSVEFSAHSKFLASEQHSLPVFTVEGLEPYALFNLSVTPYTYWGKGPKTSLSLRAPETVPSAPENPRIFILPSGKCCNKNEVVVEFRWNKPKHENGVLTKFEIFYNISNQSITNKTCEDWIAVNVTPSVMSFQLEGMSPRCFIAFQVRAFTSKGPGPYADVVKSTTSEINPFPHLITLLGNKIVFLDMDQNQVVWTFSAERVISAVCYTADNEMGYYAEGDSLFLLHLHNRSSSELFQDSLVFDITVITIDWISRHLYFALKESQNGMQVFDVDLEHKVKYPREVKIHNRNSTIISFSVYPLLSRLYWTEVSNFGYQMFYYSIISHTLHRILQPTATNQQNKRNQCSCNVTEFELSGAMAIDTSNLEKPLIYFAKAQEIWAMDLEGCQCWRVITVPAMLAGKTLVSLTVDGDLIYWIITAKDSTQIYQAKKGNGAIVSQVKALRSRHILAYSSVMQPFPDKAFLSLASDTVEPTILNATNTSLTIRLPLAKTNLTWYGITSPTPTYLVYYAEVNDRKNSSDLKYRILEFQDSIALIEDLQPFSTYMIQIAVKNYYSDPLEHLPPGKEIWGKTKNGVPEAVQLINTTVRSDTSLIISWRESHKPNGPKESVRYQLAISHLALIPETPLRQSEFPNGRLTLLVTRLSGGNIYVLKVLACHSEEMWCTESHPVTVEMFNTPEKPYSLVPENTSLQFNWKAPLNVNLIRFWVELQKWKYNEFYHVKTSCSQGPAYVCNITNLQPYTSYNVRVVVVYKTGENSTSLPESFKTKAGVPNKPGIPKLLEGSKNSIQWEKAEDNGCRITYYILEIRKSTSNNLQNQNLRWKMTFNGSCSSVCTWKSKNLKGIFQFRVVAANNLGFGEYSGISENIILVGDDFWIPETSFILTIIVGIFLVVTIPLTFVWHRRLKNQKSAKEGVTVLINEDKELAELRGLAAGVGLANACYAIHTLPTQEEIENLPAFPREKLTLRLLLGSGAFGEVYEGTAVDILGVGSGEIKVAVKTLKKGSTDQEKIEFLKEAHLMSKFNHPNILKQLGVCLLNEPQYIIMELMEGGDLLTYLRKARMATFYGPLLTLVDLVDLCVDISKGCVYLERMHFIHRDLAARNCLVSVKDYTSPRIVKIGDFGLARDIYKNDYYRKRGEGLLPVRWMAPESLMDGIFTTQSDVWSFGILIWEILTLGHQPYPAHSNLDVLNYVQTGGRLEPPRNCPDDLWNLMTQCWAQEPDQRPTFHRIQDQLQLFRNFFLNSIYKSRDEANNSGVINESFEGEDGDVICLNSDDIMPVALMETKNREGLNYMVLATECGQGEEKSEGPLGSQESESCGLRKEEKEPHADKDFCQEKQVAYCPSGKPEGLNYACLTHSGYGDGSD
T2 sequence (Q78DX7 whole entry): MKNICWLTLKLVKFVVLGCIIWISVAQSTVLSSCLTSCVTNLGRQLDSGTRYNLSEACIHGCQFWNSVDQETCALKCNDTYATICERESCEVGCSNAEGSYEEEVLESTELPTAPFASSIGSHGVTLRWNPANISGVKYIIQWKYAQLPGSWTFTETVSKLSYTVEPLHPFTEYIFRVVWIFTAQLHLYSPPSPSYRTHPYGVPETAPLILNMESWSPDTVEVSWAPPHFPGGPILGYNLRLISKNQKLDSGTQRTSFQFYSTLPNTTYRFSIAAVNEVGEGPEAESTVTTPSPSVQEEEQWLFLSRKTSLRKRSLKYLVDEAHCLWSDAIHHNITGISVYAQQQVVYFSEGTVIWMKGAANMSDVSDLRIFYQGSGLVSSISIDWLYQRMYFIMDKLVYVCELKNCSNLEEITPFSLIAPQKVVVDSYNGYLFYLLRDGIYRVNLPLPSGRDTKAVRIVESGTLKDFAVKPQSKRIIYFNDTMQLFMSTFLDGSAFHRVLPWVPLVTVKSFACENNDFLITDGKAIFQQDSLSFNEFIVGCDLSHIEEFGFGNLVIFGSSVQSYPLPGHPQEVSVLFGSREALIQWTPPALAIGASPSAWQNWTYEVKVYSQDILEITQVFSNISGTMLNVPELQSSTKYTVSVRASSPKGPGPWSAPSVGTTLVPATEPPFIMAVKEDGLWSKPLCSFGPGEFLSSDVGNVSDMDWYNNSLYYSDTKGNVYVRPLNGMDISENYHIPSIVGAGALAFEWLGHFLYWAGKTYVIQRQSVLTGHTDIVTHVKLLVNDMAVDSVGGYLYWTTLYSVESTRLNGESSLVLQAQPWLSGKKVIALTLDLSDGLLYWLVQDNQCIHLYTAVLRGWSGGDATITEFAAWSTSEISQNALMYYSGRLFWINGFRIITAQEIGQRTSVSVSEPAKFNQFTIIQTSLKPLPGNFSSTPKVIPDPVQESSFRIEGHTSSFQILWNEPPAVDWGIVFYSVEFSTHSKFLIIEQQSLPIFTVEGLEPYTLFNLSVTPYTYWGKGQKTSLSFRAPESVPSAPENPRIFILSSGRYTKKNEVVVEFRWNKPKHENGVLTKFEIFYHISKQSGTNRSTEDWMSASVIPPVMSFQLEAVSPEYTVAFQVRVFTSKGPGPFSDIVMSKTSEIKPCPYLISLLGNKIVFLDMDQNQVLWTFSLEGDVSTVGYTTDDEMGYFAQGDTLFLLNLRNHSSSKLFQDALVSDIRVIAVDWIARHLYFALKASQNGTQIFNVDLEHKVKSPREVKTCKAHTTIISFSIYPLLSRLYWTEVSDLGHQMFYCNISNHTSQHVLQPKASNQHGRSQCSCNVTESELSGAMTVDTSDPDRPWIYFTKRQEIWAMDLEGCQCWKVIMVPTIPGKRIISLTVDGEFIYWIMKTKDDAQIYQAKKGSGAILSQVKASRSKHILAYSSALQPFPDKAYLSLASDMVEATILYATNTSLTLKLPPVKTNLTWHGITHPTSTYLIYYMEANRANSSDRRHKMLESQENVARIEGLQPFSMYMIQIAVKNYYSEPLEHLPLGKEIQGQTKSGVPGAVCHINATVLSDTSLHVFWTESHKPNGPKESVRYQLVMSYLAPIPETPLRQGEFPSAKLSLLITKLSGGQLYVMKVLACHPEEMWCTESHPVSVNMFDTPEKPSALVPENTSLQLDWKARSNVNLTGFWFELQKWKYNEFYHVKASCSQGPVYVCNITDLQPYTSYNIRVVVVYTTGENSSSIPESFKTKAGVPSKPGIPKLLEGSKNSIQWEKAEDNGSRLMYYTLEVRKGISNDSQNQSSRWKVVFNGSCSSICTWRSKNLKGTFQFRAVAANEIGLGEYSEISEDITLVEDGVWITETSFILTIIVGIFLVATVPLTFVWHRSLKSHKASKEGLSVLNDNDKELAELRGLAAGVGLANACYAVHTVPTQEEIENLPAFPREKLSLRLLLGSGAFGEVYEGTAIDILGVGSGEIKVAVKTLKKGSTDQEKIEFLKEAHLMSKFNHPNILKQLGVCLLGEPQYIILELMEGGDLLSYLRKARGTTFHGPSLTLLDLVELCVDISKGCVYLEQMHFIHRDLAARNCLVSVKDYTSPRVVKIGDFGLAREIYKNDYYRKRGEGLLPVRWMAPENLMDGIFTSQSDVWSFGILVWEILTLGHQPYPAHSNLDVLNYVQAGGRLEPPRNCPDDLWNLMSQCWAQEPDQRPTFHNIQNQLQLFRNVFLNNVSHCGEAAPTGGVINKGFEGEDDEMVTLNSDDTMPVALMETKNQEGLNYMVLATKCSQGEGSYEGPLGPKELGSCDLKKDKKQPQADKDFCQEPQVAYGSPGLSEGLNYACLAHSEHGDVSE
T2 sequence (P04441 whole entry, further chain): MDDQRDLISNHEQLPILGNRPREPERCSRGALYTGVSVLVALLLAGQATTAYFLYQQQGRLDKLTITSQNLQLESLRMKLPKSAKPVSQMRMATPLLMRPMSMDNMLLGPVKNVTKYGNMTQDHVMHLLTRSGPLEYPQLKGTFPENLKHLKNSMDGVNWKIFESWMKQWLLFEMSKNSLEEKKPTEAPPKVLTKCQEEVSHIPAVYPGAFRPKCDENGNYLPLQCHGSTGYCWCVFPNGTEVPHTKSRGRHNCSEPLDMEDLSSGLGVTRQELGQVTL
T3 sequence (Q78DX7 whole entry, other chains not shown, the tested form may be a part, canonical isoform): as the sequence (Q78DX7 whole entry) above
T1 sequence (P08922 whole entry): as the sequence (P08922 whole entry L2026M) above, with M2026L counted along it
Chain of Proto-oncogene tyrosine-protein kinase ROS (Homo sapiens), P08922 [G2032R] (P08922 whole entry G2032R): as the sequence (P08922 whole entry L2026M) above, with M2026L, G2032R counted along it

SMILES | inhibition [1] | IC50 (HCC78 [2]) [nM] | inhibition [3] | IC50 (BaF3 [4]) [nM] | IC50 (HCC78 [5]) [nM] | IC50 [6] [nM] | inhibition [7] | IC50 [8] [nM] | IC50 (BaF3 [9]) [nM] | IC50 [10] [nM] | IC50 [11] [nM] | IC50 (BaF3 [12]) [nM] | IC50 [13] [nM] | IC50 (SLC34A2-ROS1) [nM] | IC50 [14] [nM] | Kis [15] [nM] | Ki [16] [nM] | Ki [17] [nM]
C[C@@H](Oc1cc(-c2cnn(C3CCNCC3)c2)cnc1N)c1c(Cl)ccc(F)c1Cl [CRIZOTINIB] | Dose-Dependent Effect | 47 | Dose-Dependent Effect | 259 | 21 | > 5000 | Dose-Dependent Effect | 3.9 | > 2000 | 11 | 41 | 18 | 60 |  |  |  |  | 
CCc1cc2c(cc1N1CCC(N3CCOCC3)CC1)C(C)(C)c1[nH]c3cc(C#N)ccc3c1C2=O [ALECTINIB] | inactive | > 1000 | Dose-Dependent Effect | > 2000 | > 10000 | > 10000 | Dose-Dependent Effect | > 10000 | > 2000 | > 5000 | > 5000 | > 2000 | > 5000 | > 1000 | > 10000 | > 3000 | 2400 | 2000
Cc1cc(Nc2ncc(Cl)c(Nc3ccccc3S(=O)(=O)C(C)C)n2)c(OC(C)C)cc1C1CCNCC1 [CERITINIB] | Dose-Dependent Effect | 226 | Dose-Dependent Effect | 60 | 506 | > 2000 | Dose-Dependent Effect | 71 | > 2000 | 341 | 304 | 44 | 488 |  | 70 |  |  | 
COc1cc2nccc(Oc3ccc(NC(=O)C4(C(=O)Nc5ccc(F)cc5)CC4)cc3)c2cc1OC [CABOZANTINIB] |  |  |  | 1.1 |  | 6.4 |  | 1.5 | 1.3 |  |  | 2.3 |  |  | 1.4 |  |  | 
COc1cc2c(Oc3ccc(NC(=O)C4(C(=O)Nc5ccc(F)cc5)CC4)cc3F)ccnc2cc1OCCCN1CCOCC1 [FORETINIB] | Dose-Dependent Effect | 21 | Dose-Dependent Effect | 8.6 | 19 | 88 | Dose-Dependent Effect | 3.8 | 69 | 5.47 | 5.6 | 11 | 6.1 |  |  |  |  | 
